Published values pooled from the literature.
Compare with care: the assays were run in different laboratories.
Target: Receptor tyrosine-protein kinase erbB-2 (ERBB2, Homo sapiens, UniProt P04626)

Compound	effect on	action	technique	tested at	endpoint	result
C#Cc1n[nH]c2c(-c3cn([C@@H](C)c4ccccn4)c(=O)[nH]c3=O)cc(F)cc12	enzyme activity	inhibitor		0.1 µM	inhibition	-0.7%
c1ccc(C(NCCNC(c2ccccc2)c2ccccc2)c2ccccc2)cc1	enzyme activity	inhibitor		10 µM	inhibition	-7%
Cn1cc(-c2cccc(N3CCc4c(sc5c4CC(C)(C)C5)C3=O)c2CO)cc(Nc2ccncn2)c1=O	enzyme activity	inhibitor		1 µM	inhibition	54%
C[C@H](C(=O)N[C@H]1COc2ccccc2[C@@H]1S(C)(=O)=O)c1ccc(F)cc1	enzyme activity	inhibitor		10 µM	inhibition	0%
Nc1ncc(-c2nc(N3CCOCC3)nc(N3CCOCC3)n2)c(C(F)F)n1	binding		competition with immobilised ligand	10 µM	remaining binding	65%
C#Cc1n[nH]c2c(-c3cn([C@@H](C)c4ccccc4)c(=O)[nH]c3=O)cc(F)cc12	enzyme activity	inhibitor		0.1 µM	inhibition	-8.5%
O=c1[nH]c2ccccc2n1C1CCN(Cc2ccc(-c3[nH]c4cc5ncnc5cc4nc3-c3ccccc3)cc2)CC1	cell-free assay			0.5 µM	remaining signal	88.9%
Cn1cc(-c2cc(F)cc(N3CCn4c(cc5c4CCCC5)C3=O)c2CO)cc(Nc2ccc(N3CCN(C4COC4)CC3)cn2)c1=O	enzyme activity	inhibitor		0.1 µM	inhibition	7%
N#CC1(c2ccccn2)CCN(Cc2cc(C(=O)O)c(=O)n3ccccc23)CC1	cell-free assay		competition with immobilised ligand	1 µM	remaining binding	96%
COc1ncccc1-c1cnn2ccc(N3CCN(C(=O)OC(C)C)CC3)nc12	binding		competition with immobilised ligand	1 µM	remaining binding	92%
Cn1cncc1[C@@](O)(COc1ccc(C#N)cc1-c1ccc(OC(F)(F)F)cc1)c1ccc(C#N)cc1	cell-free assay		competition with immobilised ligand	1 µM	remaining binding	94%
Cc1nn(C)cc1-c1nc2c(N3CCN(Cc4ccc(Cl)cc4)CC3)c(Cl)cnc2[nH]1	binding		competition with immobilised ligand	1 µM	remaining binding	70%
COc1cc(Nc2ncc(F)c(Nc3ccc4c(n3)NC(=O)C(C)(C)O4)n2)cc(OC)c1OC	binding		competition with immobilised ligand	10 µM	inhibition	70%
CC(C)(C)c1cc(C=C(C#N)C#N)cc(Br)c1O	enzyme activity	inhibitor		0.5 µM	remaining activity	95.7%
